We go through ten molecules from ChEMBL document CHEMBL3351375, “Propyphenazone-based analogues as prodrugs and selective cyclooxygenase-2 inhibitors” (ACS Med Chem Lett, 2014).

Calls of active or inactive are those of the source. No cut-off for these calls is given here.

The target in data set [1] is T1, Prostaglandin G/H synthase 1 (Ovis aries, UniProt P05979).
T1 sequence (P05979 whole entry): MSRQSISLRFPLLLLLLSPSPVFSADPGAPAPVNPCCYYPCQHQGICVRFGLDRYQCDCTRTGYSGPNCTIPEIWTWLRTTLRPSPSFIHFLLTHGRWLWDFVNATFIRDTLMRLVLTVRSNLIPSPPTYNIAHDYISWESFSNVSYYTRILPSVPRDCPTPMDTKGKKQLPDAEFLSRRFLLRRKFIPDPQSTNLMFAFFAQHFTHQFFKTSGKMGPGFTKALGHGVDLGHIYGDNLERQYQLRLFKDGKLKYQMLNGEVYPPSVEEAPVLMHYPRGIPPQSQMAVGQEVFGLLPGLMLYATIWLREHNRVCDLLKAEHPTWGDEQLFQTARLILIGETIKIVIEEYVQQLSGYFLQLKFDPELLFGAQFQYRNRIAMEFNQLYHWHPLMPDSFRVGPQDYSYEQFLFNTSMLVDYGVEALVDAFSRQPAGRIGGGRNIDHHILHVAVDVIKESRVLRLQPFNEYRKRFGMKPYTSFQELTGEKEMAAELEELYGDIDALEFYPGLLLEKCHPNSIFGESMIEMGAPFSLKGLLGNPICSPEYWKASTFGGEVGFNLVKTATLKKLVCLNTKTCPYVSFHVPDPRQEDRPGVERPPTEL
Briefly: Inhibition of purified ovine COX1 pre-treated for 1 hr before 10-acetyl-3,7-dihydroxyphenoxazin substrate addition in presence of porcine liver esterase by fluorescence assay. A digest of the protocol: (§1)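 COX1 (ovine) and COX2 (human recombinant) were inhibited, with compound tested both without and with porcine liver esterase added. IC50 (μM) and % inhibition at saturation were reported. COX1 was also tested at a single 160 μM concentration.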

The target in data set [2] is T1, Prostaglandin G/H synthase 1. Briefly: Inhibition of purified ovine COX1 pre-treated for 1 hr before 10-acetyl-3,7-dihydroxyphenoxazin substrate addition in absence of porcine liver esterase by fluorescence assay. A digest of the protocol:
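COX1 (ovine) and COX2 (human recombinant) were inhibited, with compound tested both without and with porcine liver esterase added. IC50 (μM) and % inhibition at saturation were reported.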

For data set [3], the target named is T2, Prostaglandin G/H synthase 1 (Ovis aries) (UniProt P05979).
T2 sequence (whole entry): T1 sequence (P05979 whole entry)
Briefly: Inhibition of purified ovine COX1 at saturation drug level pre-treated for 1 hr before 10-acetyl-3,7-dihydroxyphenoxazin substrate addition in absence of porcine liver esterase by fluorescence assay. A digest of the protocol: as §1

For data set [4], the system named is Mus musculus. Briefly: Analgesic activity in mouse assessed as protection against acetic acid-induced abdominal constriction dosed 1 hr before acetic acid challenge measured for 20 mins post acetic acid challenge.
Data set [5] has as its target T3, Liver carboxylesterase (Sus scrofa, UniProt Q29550).
T3 sequence (Q29550 whole entry): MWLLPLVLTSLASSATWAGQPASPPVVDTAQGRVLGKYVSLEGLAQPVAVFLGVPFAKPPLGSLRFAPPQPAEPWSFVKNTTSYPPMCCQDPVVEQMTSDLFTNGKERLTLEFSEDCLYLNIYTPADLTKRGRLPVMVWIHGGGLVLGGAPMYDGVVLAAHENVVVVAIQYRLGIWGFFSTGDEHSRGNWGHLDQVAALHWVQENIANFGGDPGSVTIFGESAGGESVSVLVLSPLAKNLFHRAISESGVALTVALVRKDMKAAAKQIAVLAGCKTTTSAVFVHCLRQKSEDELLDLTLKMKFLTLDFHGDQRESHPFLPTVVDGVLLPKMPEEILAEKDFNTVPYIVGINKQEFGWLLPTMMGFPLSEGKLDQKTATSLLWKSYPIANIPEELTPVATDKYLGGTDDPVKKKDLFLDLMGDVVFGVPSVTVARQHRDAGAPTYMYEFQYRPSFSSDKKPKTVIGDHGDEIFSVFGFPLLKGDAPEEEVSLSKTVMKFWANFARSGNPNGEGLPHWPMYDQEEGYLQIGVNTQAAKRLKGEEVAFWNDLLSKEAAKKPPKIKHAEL
Briefly: Prodrug conversion assessed as half life for porcine liver esterase-mediated prodrug conversion measured every 4 minutes for 100 mins by UV-visible absorption spectroscopy. The class given is ADME. The following applies: pig, isolated protein. Put shortly:
(§2)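 Compound was incubated with porcine liver esterase at pH 7.5. UV–vis absorption spectra were recorded every 4 min for 100 min after esterase addition. Pseudo-first-order rate constants (s−1) were derived, and half-lives were calculated from them.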

In data set [6] the test system is Mus musculus. As to the kind of experiment: Anti-inflammatory activity in Swiss mouse model of carrageenan-induced paw edema assessed as reduction in paw swelling at 50 mg/kg, sc dosed 30 mins before carrageenan challenge measured at 120 mins post carrageenan challenge by mercury plethysmometry. The class given is functional, organism-based. Details: dose 50 mg/kg. Put shortly: (§3)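 In a mouse carrageenan paw edema model, compounds were given subcutaneously as pretreatment before the carrageenan injection. Swelling of the injected paw was measured with a mercury plethysmometer at 1, 2, 3 and 4 h. Activity was expressed as reduction in swelling relative to control.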
Background: Carrageenan injected into the paw causes an acute inflammation.

For data set [7], the target named is T2, Prostaglandin G/H synthase 1 (Ovis aries). Briefly: Inhibition of purified ovine COX1 at saturation drug level pre-treated for 1 hr before 10-acetyl-3,7-dihydroxyphenoxazin substrate addition in presence of porcine liver esterase by fluorescence assay. Put shortly: as §1
In data set [8] the test system is Mus musculus. Briefly: Anti-inflammatory activity in Swiss mouse model of carrageenan-induced paw edema assessed as reduction in paw swelling at 50 mg/kg, sc dosed 30 mins before carrageenan challenge measured at 1 to 4 hrs post carrageenan challenge by mercury plethysmometry. It is filed as functional, organism-based. Details: dose 50 mg/kg. A digest of the protocol: as §3

Data set [9] concerns the target T4, Prostaglandin G/H synthase 2 (Homo sapiens, UniProt P35354).
T4 sequence (P35354 whole entry): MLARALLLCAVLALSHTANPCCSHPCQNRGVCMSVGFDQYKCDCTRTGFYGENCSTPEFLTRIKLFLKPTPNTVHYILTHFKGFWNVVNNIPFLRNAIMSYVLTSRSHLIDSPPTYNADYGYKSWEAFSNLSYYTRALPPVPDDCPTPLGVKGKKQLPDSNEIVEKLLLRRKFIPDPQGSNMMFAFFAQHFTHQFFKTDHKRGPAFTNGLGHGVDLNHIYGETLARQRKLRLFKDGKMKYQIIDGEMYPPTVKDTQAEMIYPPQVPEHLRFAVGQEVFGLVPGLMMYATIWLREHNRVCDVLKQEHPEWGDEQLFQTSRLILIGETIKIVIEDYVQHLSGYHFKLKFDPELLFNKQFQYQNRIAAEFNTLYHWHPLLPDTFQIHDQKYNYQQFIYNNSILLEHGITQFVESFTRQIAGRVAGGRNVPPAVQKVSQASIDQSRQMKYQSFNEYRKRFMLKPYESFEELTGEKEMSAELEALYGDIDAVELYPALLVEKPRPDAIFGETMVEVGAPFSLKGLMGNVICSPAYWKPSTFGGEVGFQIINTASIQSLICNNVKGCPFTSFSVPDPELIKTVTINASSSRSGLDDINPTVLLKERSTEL
As to the kind of experiment: Inhibition of human recombinant COX2 pre-treated for 1 hr before 10-acetyl-3,7-dihydroxyphenoxazin substrate addition in presence of porcine liver esterase by fluorescence assay. Put shortly:
as §1

Data set [10] relates to Mus musculus. Briefly: Anti-inflammatory activity in Swiss mouse model of carrageenan-induced paw edema assessed as reduction in paw swelling at 50 mg/kg, sc dosed 30 mins before carrageenan challenge measured at 2 to 4 hrs post carrageenan challenge by mercury plethysmometry. The class given is functional, organism-based. The arrangement: dose 50 mg/kg. Put shortly: as §3

In data set [11] the target is T3, Liver carboxylesterase. Briefly: Prodrug conversion assessed as pseudo-first-order rate constant for porcine liver esterase-mediated prodrug conversion measured every 4 minutes for 100 mins by UV-visible absorption spectroscopy. The class given is ADME. The note with it: pig, isolated protein. Put shortly:
as §2

Data set [12] deals with Mus musculus. As to the kind of experiment: Analgesic activity in mouse assessed as protection against acetic acid-induced abdominal constriction dosed with equimolar mixture of propyphenazone 1 hr before acetic acid challenge measured for 20 mins post acetic acid challenge.

One may read the IC50 as the concentration that gives 50% inhibition. As a reminder, the inhibition is the drop in the measured response relative to a control, in per cent. On to `Cc1c(NCc2c(C(C)C)c(=O)n(-c3ccccc3)n2C)c(=O)n(-c2ccccc2)n1C` [BISFENAZONE], for which the IC50 entry in data set [1] and in data set [2] was “Not Active” throughout. Moreover, the inhibition entry in data set [3] and in data set [7] was “inactive” throughout. For the same molecule, the Activity with Mus musculus [4] turned out to be 100%. For the same molecule, the t1/2 entry on Liver carboxylesterase [5] is on record as “Stable”. The inhibition result in the data set with Mus musculus [6] was “Active”.
For the molecule `O=C(O)Cc1ccccc1Nc1c(Cl)cccc1Cl` [DICLOFENAC], in data set [3] (concentration not given here), the inhibition amounted to 100%. For the same molecule, the Activity with Mus musculus [4] came to 63%. In addition, in the data set on Mus musculus [8], the Anti-inflammatory activity entry was “Active”.
For `CC(C)Cc1ccc(C(C)C(=O)O)cc1` (stereo unspecified), the Anti-inflammatory activity entry with Mus musculus [8] is “Active”.
With `CC(C)c1c(CN(C)CCc2ccccn2)n(C)n(-c2ccccc2)c1=O`, the IC50 in data set [1] (read-out: IC50) was 24 µM; in [2] (read-out: IC50), 24 µM; in data set [9], “Not Active”. In addition, the inhibition in [3] (concentration not given here) and in [7] (concentration not given here) was 43% throughout. The Activity with Mus musculus [4] was 45%. Besides, in the data set on Mus musculus [8], the Anti-inflammatory activity entry is “inactive”. Further, at Liver carboxylesterase [5], the t1/2 result is “Stable”.
Consider `CC(C)Cc1ccc(C(C)C(=O)OCc2c(C(C)C)c(=O)n(-c3ccccc3)n2C)cc1` (stereo unspecified), for which the IC50 in data set [1] (read-out: IC50) is 4.7 µM; in [2], “Not Active”; in data set [9] (read-out: IC50), 1.3 µM. Besides, the inhibition entry in data set [3] was “inactive”. In the data set on Mus musculus [10], the inhibition entry was “Active”. In addition, the Activity with Mus musculus [4] is reported as 95%. Moreover, the t1/2 on Liver carboxylesterase [5] is reported as 28.8 min. The K at Liver carboxylesterase [11] came to 0.0004 s⁻¹. Besides, the inhibition in [7] (concentration not given here) amounted to 100%.
Consider `Cc1c(C(C)C)c(=O)n(-c2ccccc2)n1C` [PROPYPHENAZONE], for which, in the data set on Mus musculus [4], the Activity is 45%. In the data set on Mus musculus [8], the Anti-inflammatory activity result was “inactive”.
With `Cc1c(N)c(=O)n(-c2ccccc2)n1C` [AMPYRONE], the IC50 in data set [2] (read-out: IC50) stood at 26 µM. For the same molecule, the inhibition in [3] (concentration not given here) is 100%. Besides, the Activity in the data set on Mus musculus [4] worked out at 45%; in the data set with Mus musculus [12], 35%.
Regarding `CC(C(=O)O)c1cccc(C(=O)c2ccccc2)c1` (stereo unspecified) [KETOPROFEN], the IC50 in [2] (read-out: IC50) was 0.8 µM. The inhibition in data set [3] (concentration not given here) was determined as 100%. Moreover, the Activity with Mus musculus [4] is recorded as 66%. Further, the Anti-inflammatory activity entry in the data set with Mus musculus [8] was “Active”.
For the molecule `CC(C)c1c(COC(=O)Cc2ccccc2Nc2c(Cl)cccc2Cl)n(C)n(-c2ccccc2)c1=O`, the concentration for half-maximal inhibition (IC50) was 0.25 µM in data set [1] (read-out: IC50), 7.1 µM in data set [2] (read-out: IC50) and 9.9 µM in data set [9] (read-out: IC50). Moreover, the values for the inhibition in data set [3] (concentration not given here) and in [7] (concentration not given here) were 29% and 100%, respectively. The inhibition result with Mus musculus [10] is “Active”. Also, in the data set with Mus musculus [4], the Activity came out at 87%. For the same molecule, the t1/2 on Liver carboxylesterase [5] came out at 11.5 min. In addition, the K at Liver carboxylesterase [11] stood at 0.001 s⁻¹.
For the molecule `CC(C)c1c(COC(=O)C(C)c2cccc(C(=O)c3ccccc3)c2)n(C)n(-c2ccccc2)c1=O` (stereo unspecified), the IC50 in data set [1] (read-out: IC50) is 0.48 µM; in [2] (read-out: IC50) it was 0.2 µM; in data set [9] (read-out: IC50), 2.2 µM. Also, the figures for the inhibition in data set [3] (concentration not given here) and in data set [7] (concentration not given here) were 43% and 100%, respectively. For the same molecule, in the data set on Mus musculus [10], the inhibition result was “Active”. Also, in the data set with Mus musculus [4], the Activity stood at 73%. For the same molecule, the t1/2 on Liver carboxylesterase [5] was 38.5 min. Also, the K at Liver carboxylesterase [11] was determined as 0.0003 s⁻¹.
